Data reported in ChEMBL document CHEMBL1138525 (J Med Chem, 2009).
The source made the active and inactive calls. The calls are words filed in the database; no cut-off is given here.

What was measured:
Type in all cases: functional, cell-based
P2Y purinoceptor 2 [1] = target: P2Y purinoceptor 2 (Homo sapiens, UniProt P41231, C278S); assay: Agonist activity at N-terminal HA epitope-tagged human P2Y2 receptor C278S mutant expressed in human 1321N1 cells assessed as increase in intracellular calcium level
Outline: (§1)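 1321N1 astrocytoma cells stably expressing mutant receptor (retroviral transfection, G418 selection), loaded with Oregon Green BAPTA-1/AM in Krebs-HEPES pH 7.4 for 1 h at room temperature. Plated at 150000 cells/well and held 20 min at 28 °C in the dark. Efficacy relative to 100 µM carbachol.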

[2] = tested on: P2Y purinoceptor 2 (Homo sapiens), P41231 [S296A]; assay: Agonist activity at N-terminal HA epitope-tagged human P2Y2 receptor S296A mutant expressed in human 1321N1 cells assessed as increase in intracellular calcium level relative to carbachol
Outline: (§2)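 Retrovirally transduced stable 1321N1 astrocytoma lines (wild-type lines of differing expression, or mutants) in suspension, loaded with Oregon Green BAPTA-1/AM for 1 h at room temperature. Cells were plated at 150000 per well in Krebs-HEPES pH 7.4 and held 20 min at 28 °C in the dark. Agonist was then injected, with fluorescence read at ex 485/em 520 nm for 60 × 0.4 s.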

P2Y purinoceptor 2 [3] = target: P2Y purinoceptor 2 (Homo sapiens, UniProt P41231, S296A); assay: Agonist activity at N-terminal HA epitope-tagged human P2Y2 receptor S296A mutant expressed in human 1321N1 cells assessed as increase in intracellular calcium level
Outline: (§3)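 Retrovirally transduced stable 1321N1 astrocytoma lines (wild-type lines of differing expression, or mutants) in suspension, loaded with Oregon Green BAPTA-1/AM for 1 h at room temperature. Cells were plated at 150000 per well in Krebs-HEPES pH 7.4 and held 20 min at 28 °C in the dark.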

P2Y purinoceptor 2 [4] = target: T1, P2Y purinoceptor 2 (Homo sapiens, UniProt P41231); assay: Agonist activity at N-terminal HA epitope-tagged wild type 3 human P2Y2 receptor expressed in human 1321N1 cells assessed as increase in intracellular calcium level relative to carbachol; outline: as §2
1321-N1 = assay: Effect on intracellular calcium level in non transfected human 1321N1 cells
P2Y purinoceptor 2 [5] = target: T1, P2Y purinoceptor 2; assay: Agonist activity at N-terminal HA epitope-tagged wild type human P2Y2 receptor expressed in human 1321N1 cells assessed as increase in intracellular calcium level; outline: as §2
P2Y purinoceptor 2 [6] = target: T1, P2Y purinoceptor 2; assay: Agonist activity at N-terminal HA epitope-tagged wild type 1 human P2Y2 receptor expressed in human 1321N1 cells assessed as increase in intracellular calcium level; outline: as §2
P2Y purinoceptor 2 [7] = target: T1, P2Y purinoceptor 2; assay: Agonist activity at N-terminal HA epitope-tagged wild type 3 human P2Y2 receptor expressed in human 1321N1 cells assessed as increase in intracellular calcium level; outline: as §3
P2Y purinoceptor 2 [8] = target: T1, P2Y purinoceptor 2; assay: Agonist activity at N-terminal HA epitope-tagged wild type 4 human P2Y2 receptor expressed in human 1321N1 cells assessed as increase in intracellular calcium level; outline: as §3
P2Y purinoceptor 2 [9] = target: P2Y purinoceptor 2 (Homo sapiens, UniProt P41231, Y114A); assay: Agonist activity at N-terminal HA epitope-tagged human P2Y2 receptor Y114A mutant expressed in human 1321N1 cells assessed as increase in intracellular calcium level; outline: as §1
P2Y purinoceptor 2 [10] = target: T1, P2Y purinoceptor 2; assay: Agonist activity at N-terminal HA epitope-tagged wild type 4 human P2Y2 receptor expressed in human 1321N1 cells assessed as increase in intracellular calcium level relative to carbachol; outline: as §2
[11] = tested on: P2Y purinoceptor 2 (Homo sapiens), P41231 [Y114A]; assay: Agonist activity at N-terminal HA epitope-tagged human P2Y2 receptor Y114A mutant expressed in human 1321N1 cells assessed as increase in intracellular calcium level relative to carbachol; outline: as §2
P2Y purinoceptor 2 [12] = target: P2Y purinoceptor 2 (Homo sapiens, UniProt P41231, R177A/R180A); assay: Agonist activity at N-terminal HA epitope-tagged human P2Y2 receptor R177A_R180A double mutant expressed in human 1321N1 cells assessed as increase in intracellular calcium level; outline: as §1
[13] = tested on: P2Y purinoceptor 2 (Homo sapiens), P41231 [R177A,R180A]; assay: Agonist activity at N-terminal HA epitope-tagged human P2Y2 receptor R177A_R180A double mutant expressed in human 1321N1 cells assessed as increase in intracellular calcium level relative to carbachol; outline: as §2
P2Y purinoceptor 2 [14] = target: P2Y purinoceptor 2 (Homo sapiens, UniProt P41231, R177A); assay: Agonist activity at N-terminal HA epitope-tagged human P2Y2 receptor R177A mutant expressed in human 1321N1 cells assessed as increase in intracellular calcium level; outline: as §1
[15] = tested on: P2Y purinoceptor 2 (Homo sapiens), P41231 [R177A]; assay: Agonist activity at N-terminal HA epitope-tagged human P2Y2 receptor R177A mutant expressed in human 1321N1 cells assessed as increase in intracellular calcium level relative to carbachol; outline: as §2
P2Y purinoceptor 2 [16] = target: P2Y purinoceptor 2 (Homo sapiens, UniProt P41231, R180A); assay: Agonist activity at N-terminal HA epitope-tagged human P2Y2 receptor R180A mutant expressed in human 1321N1 cells assessed as increase in intracellular calcium level; outline: as §1
[17] = tested on: P2Y purinoceptor 2 (Homo sapiens), P41231 [R180A]; assay: Agonist activity at N-terminal HA epitope-tagged human P2Y2 receptor R180A mutant expressed in human 1321N1 cells assessed as increase in intracellular calcium level relative to carbachol; outline: as §2
P2Y purinoceptor 2 [18] = target: P2Y purinoceptor 2 (Homo sapiens, UniProt P41231, R272A); assay: Agonist activity at N-terminal HA epitope-tagged human P2Y2 receptor R272A mutant expressed in human 1321N1 cells assessed as increase in intracellular calcium level; outline: as §1
[19] = tested on: P2Y purinoceptor 2 (Homo sapiens), P41231 [R272A]; assay: Agonist activity at N-terminal HA epitope-tagged human P2Y2 receptor R272A mutant expressed in human 1321N1 cells assessed as increase in intracellular calcium level relative to carbachol; outline: as §2
P2Y purinoceptor 2 [20] = target: P2Y purinoceptor 2 (Homo sapiens, UniProt P41231, Y118A); assay: Agonist activity at N-terminal HA epitope-tagged human P2Y2 receptor Y118A mutant expressed in human 1321N1 cells assessed as increase in intracellular calcium level; outline: as §1
P2Y purinoceptor 2 [21] = target: P2Y purinoceptor 2 (Homo sapiens, UniProt P41231, R194H); assay: Agonist activity at N-terminal HA epitope-tagged human P2Y2 receptor R194H mutant expressed in human 1321N1 cells assessed as increase in intracellular calcium level; outline: as §1
[22] = tested on: P2Y purinoceptor 2 (Homo sapiens), P41231 [R194H]; assay: Agonist activity at N-terminal HA epitope-tagged human P2Y2 receptor R194H mutant expressed in human 1321N1 cells assessed as increase in intracellular calcium level relative to carbachol; outline: as §2
P2Y purinoceptor 2 [23] = target: P2Y purinoceptor 2 (Homo sapiens, UniProt P41231, Y198A); assay: Agonist activity at N-terminal HA epitope-tagged human P2Y2 receptor Y198A mutant expressed in human 1321N1 cells assessed as increase in intracellular calcium level; outline: as §1
[24] = tested on: P2Y purinoceptor 2 (Homo sapiens), P41231 [Y198A]; assay: Agonist activity at N-terminal HA epitope-tagged human P2Y2 receptor Y198A mutant expressed in human 1321N1 cells assessed as increase in intracellular calcium level relative to carbachol; outline: as §2
[25] = tested on: P2Y purinoceptor 2 (Homo sapiens), P41231 [C278S]; assay: Agonist activity at N-terminal HA epitope-tagged human P2Y2 receptor C278S mutant expressed in human 1321N1 cells assessed as increase in intracellular calcium level relative to carbachol; outline: as §2
[26] = tested on: P2Y purinoceptor 2 (Homo sapiens), P41231 [Y118A]; assay: Agonist activity at N-terminal HA epitope-tagged human P2Y2 receptor Y118A mutant expressed in human 1321N1 cells assessed as increase in intracellular calcium level relative to carbachol; outline: as §2
Chain of P2Y purinoceptor 2 (Homo sapiens), P41231 [Y118A] (P41231 whole entry Y118A): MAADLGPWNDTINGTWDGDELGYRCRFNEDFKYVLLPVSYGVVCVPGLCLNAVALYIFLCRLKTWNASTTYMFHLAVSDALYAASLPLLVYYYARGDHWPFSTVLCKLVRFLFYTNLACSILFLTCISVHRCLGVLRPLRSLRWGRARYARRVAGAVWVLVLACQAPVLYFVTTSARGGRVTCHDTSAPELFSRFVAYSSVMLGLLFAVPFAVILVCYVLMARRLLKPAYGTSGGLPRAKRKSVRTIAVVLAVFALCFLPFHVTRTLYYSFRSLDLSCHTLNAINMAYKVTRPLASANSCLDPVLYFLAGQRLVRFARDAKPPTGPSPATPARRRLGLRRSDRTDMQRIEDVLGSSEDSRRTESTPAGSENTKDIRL

T1 sequence (P41231 whole entry): as the sequence (P41231 whole entry Y118A) above, with A118Y counted along it
Chain of P2Y purinoceptor 2 (Homo sapiens), P41231 [R272A] (P41231 whole entry R272A): as the sequence (P41231 whole entry Y118A) above, with A118Y, R272A counted along it
Chain of P2Y purinoceptor 2 (Homo sapiens, UniProt P41231, R272A) (P41231 whole entry R272A): as the sequence (P41231 whole entry Y118A) above, with A118Y, R272A counted along it
Chain of P2Y purinoceptor 2 (Homo sapiens), P41231 [R180A] (P41231 whole entry R180A): as the sequence (P41231 whole entry Y118A) above, with A118Y, R180A counted along it
Chain of P2Y purinoceptor 2 (Homo sapiens, UniProt P41231, R180A) (P41231 whole entry R180A): as the sequence (P41231 whole entry Y118A) above, with A118Y, R180A counted along it
Chain of P2Y purinoceptor 2 (Homo sapiens, UniProt P41231, R177A/R180A) (P41231 whole entry R177A/R180A): as the sequence (P41231 whole entry Y118A) above, with A118Y, R177A, R180A counted along it
Chain of P2Y purinoceptor 2 (Homo sapiens), P41231 [R177A,R180A] (P41231 whole entry R177A/R180A): as the sequence (P41231 whole entry Y118A) above, with A118Y, R177A, R180A counted along it
Chain of P2Y purinoceptor 2 (Homo sapiens), P41231 [R177A] (P41231 whole entry R177A): as the sequence (P41231 whole entry Y118A) above, with A118Y, R177A counted along it
Chain of P2Y purinoceptor 2 (Homo sapiens, UniProt P41231, R177A) (P41231 whole entry R177A): as the sequence (P41231 whole entry Y118A) above, with A118Y, R177A counted along it
Chain of P2Y purinoceptor 2 (Homo sapiens, UniProt P41231, S296A) (P41231 whole entry S296A): as the sequence (P41231 whole entry Y118A) above, with A118Y, S296A counted along it
Chain of P2Y purinoceptor 2 (Homo sapiens), P41231 [S296A] (P41231 whole entry S296A): as the sequence (P41231 whole entry Y118A) above, with A118Y, S296A counted along it
Chain of P2Y purinoceptor 2 (Homo sapiens, UniProt P41231, C278S) (P41231 whole entry C278S): as the sequence (P41231 whole entry Y118A) above, with A118Y, C278S counted along it
Chain of P2Y purinoceptor 2 (Homo sapiens), P41231 [C278S] (P41231 whole entry C278S): as the sequence (P41231 whole entry Y118A) above, with A118Y, C278S counted along it
Chain of P2Y purinoceptor 2 (Homo sapiens), P41231 [Y198A] (P41231 whole entry Y198A): as the sequence (P41231 whole entry Y118A) above, with A118Y, Y198A counted along it
Chain of P2Y purinoceptor 2 (Homo sapiens, UniProt P41231, Y198A) (P41231 whole entry Y198A): as the sequence (P41231 whole entry Y118A) above, with A118Y, Y198A counted along it
Chain of P2Y purinoceptor 2 (Homo sapiens, UniProt P41231, R194H) (P41231 whole entry R194H): as the sequence (P41231 whole entry Y118A) above, with A118Y, R194H counted along it
Chain of P2Y purinoceptor 2 (Homo sapiens), P41231 [R194H] (P41231 whole entry R194H): as the sequence (P41231 whole entry Y118A) above, with A118Y, R194H counted along it
Chain of P2Y purinoceptor 2 (Homo sapiens), P41231 [Y114A] (P41231 whole entry Y114A): as the sequence (P41231 whole entry Y118A) above, with Y114A, A118Y counted along it
Chain of P2Y purinoceptor 2 (Homo sapiens, UniProt P41231, Y114A) (P41231 whole entry Y114A): as the sequence (P41231 whole entry Y118A) above, with Y114A, A118Y counted along it
Chain of P2Y purinoceptor 2 (Homo sapiens, UniProt P41231, Y118A) (P41231 whole entry Y118A): as the sequence (P41231 whole entry Y118A) above

Q: For O=c1ccn([C@@H]2O[C@H](COP(=O)(O)OP(=O)(O)OP(=O)(O)O)[C@@H](O)[C@H]2O)c(=O)[nH]1 [URIDINE TRIPHOSPHATE], which EC50 (P2Y purinoceptor 2 [1]) is on record?
A: 2090 nM

Q: And the Efficacy [2]?
A: 3%

Q: And the EC50 (P2Y purinoceptor 2 [3])?
A: > 300000 nM

Q: What about the Efficacy (P2Y purinoceptor 2 [4]) of the same compound?
A: 100%

Q: What about the Activity (1321-N1) of the same compound?
A: inactive

Q: And the Activity (P2Y purinoceptor 2 [5])?
A: Dose-dependent effect

Q: What about the EC50 (P2Y purinoceptor 2 [6]) of the same compound?
A: 781 nM

Q: What about the EC50 (P2Y purinoceptor 2 [7]) of the same compound?
A: 80.4 nM

Q: And the EC50 (P2Y purinoceptor 2 [8])?
A: 59 nM

Q: And the EC50 (P2Y purinoceptor 2 [9])?
A: 37.2 nM

Q: And the Efficacy (P2Y purinoceptor 2 [10])?
A: 138%

Q: What about the Efficacy [11] of the same compound?
A: 107%

Q: And the EC50 (P2Y purinoceptor 2 [12])?
A: 123 nM

Q: What about the Efficacy [13] of the same compound?
A: 109%

Q: What about the EC50 (P2Y purinoceptor 2 [14]) of the same compound?
A: 50.1 nM

Q: And the Efficacy [15]?
A: 133%

Q: What about the EC50 (P2Y purinoceptor 2 [16]) of the same compound?
A: 138 nM

Q: What about the Efficacy [17] of the same compound?
A: 130%

Q: And the EC50 (P2Y purinoceptor 2 [18])?
A: 20600 nM

Q: What about the Efficacy [19] of the same compound?
A: 99%

Q: What about the EC50 (P2Y purinoceptor 2 [20]) of the same compound?
A: 157 nM

Q: What about the EC50 (P2Y purinoceptor 2 [21]) of the same compound?
A: 121 nM

Q: And the Efficacy [22]?
A: 127%

Q: What about the EC50 (P2Y purinoceptor 2 [23]) of the same compound?
A: 108 nM

Q: And the Efficacy [24]?
A: 128%

Q: What about the Efficacy [25] of the same compound?
A: 86%

Q: What about the Efficacy [26] of the same compound?
A: 43%
